Results: ChEMBL document CHEMBL4325891 (Eur J Med Chem, 2019)
The source made the active and inactive calls. The calls are words filed in the database; no cut-off is given here. Where a SMILES comes first, the peptide text is derived from it. The star is where a group is joined. Doxorubicin(Traut) = COc1cccc2c1C(=O)c1c(O)c3c(c(O)c1C2=O)C[C@@](O)(C(=O)CO)C[C@@H]3O[C@H]1C[C@H](NC(=N)CCCS*)[C@H](O)[C@H](C)O1; βAla = NCCC(=O)O

How the values were obtained:
[1] = Inhibition of cell proliferation in HEK293 cells at 5 uM after 24 hrs by MTT or MTS assay relative to control; format: cell-based; conditions: human
HT-1080 [2] = test: Inhibition of cell proliferation in human HT1080 cells at 5 uM after 24 hrs by MTT or MTS assay relative to control; format: functional; conditions: for inhibition at 5 µM: HT-1080, 24 h
How it was run: (§1)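 Seeding was 5000 cells/well for HEK-293, SKOV-3 and HT-1080, and 50,000 for CCRF-CEM, 24 h before dosing. CCRF-CEM was grown in RPMI and the others in EMEM with 10% FBS. Compounds were given at 5 μM for 24 or 72 h at 37 °C, with water/0.025% DMSO as negative control. Adherent lines received fresh medium before adding MTT (595 nm) or MTS (490 nm). Background-corrected OD is expressed as percent of control; triplicate runs.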

CCRF-CEM [3] = test: Inhibition of cell proliferation in human CCRF-CEM cells at 5 uM after 24 hrs by MTT or MTS assay relative to control; format: functional; how it was run: as §1
[4] = Inhibition of cell proliferation in HEK293 cells at 5 uM after 72 hrs by MTT or MTS assay relative to control; format: cell-based; conditions: human; how it was run: as §1
HT-1080 [5] = test: Inhibition of cell proliferation in human HT1080 cells at 5 uM after 72 hrs by MTT or MTS assay relative to control; format: functional; conditions: for inhibition at 5 µM: HT-1080, 72 h
SK-OV-3 [6] = test: Inhibition of cell proliferation in human SKOV3 cells at 5 uM after 72 hrs by MTT or MTS assay relative to control; format: functional; conditions: SK-OV-3, 72 h
CCRF-CEM [7] = test: Inhibition of cell proliferation in human CCRF-CEM cells at 5 uM after 72 hrs by MTT or MTS assay relative to control; format: functional; how it was run: as §1
[8] = Drug uptake in human HT1080 cells nucleus at 5 uM after 1 to 24 hrs by DAPI staining based fluorescence microscopic method; format: ADME, subcellular; conditions: ht-1080, 5 µM
How it was run: (§2)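 1×10^4 cells per chamber were allowed to attach and then cultured overnight. Compounds were added at 5 μM final in fresh medium for 1 h or 24 h, with untreated cells as control. Cells were then washed with DPBS and fixed in 4% paraformaldehyde for 30 min.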

[9] = Drug uptake in human MDA-MB-468 cells nucleus at 5 uM after 1 to 24 hrs by DAPI staining based fluorescence microscopic method; format: ADME, subcellular; conditions: mda-mb-468, 5 µM; how it was run: as §2
[10] = Drug uptake in human MCF7 cells nucleus at 5 uM after 1 to 24 hrs by DAPI staining based fluorescence microscopic method; format: ADME, subcellular; conditions: mcf7, 5 µM; how it was run: as §2
[11] = Drug uptake in human SKOV3 cells nucleus at 5 uM after 1 to 24 hrs by DAPI staining based fluorescence microscopic method; format: ADME, subcellular; conditions: sk-ov-3, 5 µM; how it was run: as §2
[12] = Drug uptake in human HT1080 cells at 50 uM after 3 hrs by flow cytometry; format: ADME, cell-based; conditions: ht-1080, 3 h
[13] = Drug uptake in human SKOV3 cells at 50 uM after 3 hrs by flow cytometry; format: ADME, cell-based; conditions: sk-ov-3, 3 h
[14] = Cytotoxicity against mouse C2C12 cells assessed as cell viability at 5 uM after 72 hrs by MTT assay relative to control; format: cell-based; conditions: read-out: Activity
How it was run: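 C2C12 mouse myoblasts grown in DMEM with 10% FBS, seeded at 10,000 cells/well 24 h before dosing. Compound exposure for 72 h at 37 °C, then MTT read-out. Viability expressed relative to untreated control, set at 100%. Run in triplicate.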

C2C12 [15] = test: Induction of ROS generation in mouse C2C12 cells at 0.5 uM after 72 hrs by H2DCFDA staining based flow cytometry relative to control; format: cell-based; conditions: c2c12, 72 h
C2C12 [16] = test: Induction of FeCl2-mediated ROS generation in mouse C2C12 cells at 0.5 uM after 72 hrs by H2DCFDA staining based flow cytometry relative to control; format: cell-based; conditions: c2c12, 72 h
How it was run: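 C2C12 cells were seeded in DMEM with 10% FBS and cultured 24 h. They were then incubated 72 h in serum-free DMEM with 10 μM Fe²⁺ (FeCl₂), with or without compound at 0.5 μM. Cells were harvested and stained with 10 μM H₂DCFDA in HBSS for 30 min at 37 °C before flow cytometry. The mean signal of 5000 cells is expressed as fold of control; experiments were done twice.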

SK-OV-3 [17] = test: Inhibition of cell proliferation in human SKOV3 cells at 5 uM after 24 hrs by MTT or MTS assay relative to control; format: functional; conditions: SK-OV-3, 24 h
[18] = Drug uptake in HEK293 cells at 50 uM after 3 hrs by flow cytometry; format: ADME, cell-based; conditions: human, hek293, 3 h
[19] = Drug uptake in human CCRF-CEM cells at 50 uM after 3 hrs by flow cytometry; format: ADME, cell-based
[20] = Drug uptake in human HT1080 cells at 5 uM after 3 hrs by flow cytometry; format: ADME, cell-based; conditions: ht-1080, 3 h
How it was run: (§3)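 Adherent cells were plated at 5×10^4 per well in serum-free medium and left overnight, then exposed to 5 μM compound for 3 h at 37 °C, with untreated cells as control. Cells were washed with DPBS, trypsinised for 5 min and washed twice. Flow cytometry read the Texas Red channel, giving the mean fluorescence of 10,000 cells, in triplicate.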

[21] = Drug uptake in human SKOV3 cells at 5 uM after 3 hrs by flow cytometry; format: ADME, cell-based; conditions: sk-ov-3, 3 h; how it was run: as §3

Row | Compound | inhibition at 24 h, 5 µM [1] [%] | inhibition at 5 µM (HT-1080 [2]) [%] | inhibition at 5 µM (CCRF-CEM [3]) [%] | inhibition at 72 h, 5 µM [4] [%] | inhibition at 5 µM (HT-1080 [5]) [%] | inhibition at 5 µM (SK-OV-3 [6]) [%] | inhibition at 5 µM (CCRF-CEM [7]) [%] | Drug uptake [8] | Drug uptake [9] | Drug uptake [10] | Drug uptake [11] | Drug uptake [12] | viability at 72 h, 5 µM [14] [%] | fold change (FC) (C2C12 [15]) | inhibition at 5 µM (SK-OV-3 [17]) [%] | also measured
1 | COc1cccc2c1C(=O)c1c(O)c3c(c(O)c1C2=O)C[C@@](O)(C(=O)CO)C[C@@H]3O[C@H]1C[C@H](NC(=N)CCCS)[C@H](O)[C@H](C)O1 | 61 | 62 | 48 | 64 | 68 | 42 | 73 | Active | Active | Active | Active | – | – | – | – | –
2 | COc1cccc2c1C(=O)c1c(O)c3c(c(O)c1C2=O)C[C@@](O)(C(=O)CO)C[C@@H]3O[C@H]1C[C@H](NC(=N)CCCSSC[C@@H]2NC(=O)[C@H](CCCNC(=N)N)NC(=O)[C@H](Cc3c[nH]c4ccccc34)NC(=O)[C@H](CCCNC(=N)N)NC(=O)[C@H](Cc3c[nH]c4ccccc34)NC(=O)[C@H](CCCCNC(=O)CCN)NC(=O)[C@H](Cc3c[nH]c4ccccc34)NC(=O)[C@H](CCCNC(=N)N)NC(=O)[C@H](Cc3c[nH]c4ccccc34)NC(=O)[C@H](CCCNC(=N)N)NC2=O)[C@H](O)[C@H](C)O1 (cyclo(C(Doxorubicin(Traut))RWRWK(βAla)WRWR)) | – | – | – | – | – | – | – | Active | Active | Active | Active | Active | 71 | 1.05 | – | Drug uptake [13]: Active; Activity (C2C12 [16]): Non-Toxic
3 | COc1cccc2c1C(=O)c1c(O)c3c(c(O)c1C2=O)C[C@@](O)(C(=O)CO)C[C@@H]3O[C@H]1C[C@H](NC(=N)CCCSSc2ccccn2)[C@H](O)[C@H](C)O1 | 66 | 80 | 46 | 60 | 68 | 39 | 73 | Active | Active | Active | Active | Active | – | – | 72 | Drug uptake [18]: Active; Drug uptake [19]: Active
4 | COc1cccc2c1C(=O)c1c(O)c3c(c(O)c1C2=O)C[C@@](O)(C(=O)CO)C[C@@H]3O[C@H]1C[C@H](N)[C@H](O)[C@H](C)O1 [DOXORUBICIN] | 57 | 66 | 45 | – | – | 51 | 69 | Active | Active | Active | Active | – | 28.6 | 1.09 | 66 to 76 | inhibition (HT-1080 [5]): inactive; Drug uptake [20]: Active; Drug uptake [21]: Active; fold change (FC) (C2C12 [16]): 3.48
5 | N=C(N)NCCC[C@@H]1NC(=O)[C@H](CS)NC(=O)[C@H](CCCNC(=N)N)NC(=O)[C@H](Cc2c[nH]c3ccccc23)NC(=O)[C@H](CCCNC(=N)N)NC(=O)[C@H](Cc2c[nH]c3ccccc23)NC(=O)[C@H](CCCCNC(=O)CCN)NC(=O)[C@H](Cc2c[nH]c3ccccc23)NC(=O)[C@H](CCCNC(=N)N)NC(=O)[C@H](Cc2c[nH]c3ccccc23)NC1=O (cyclo(CRWRWK(βAla)WRWR)) | – | – | – | – | – | – | – | – | – | – | – | – | – | – | – | inhibition (HT-1080 [2]): inactive; inhibition (CCRF-CEM [3]): inactive; inhibition (CCRF-CEM [7]): inactive
